Assay [1] deals with Tyrosine-protein kinase ABL1 (Homo sapiens), P00519 [T315I]. Kind of assay: Inhibition of phosphorylated ABL1 T315I mutant (unknown origin) assessed as residual activity at 1000 nM by KINOMEscan analysis relative to control.
A further assay concerns K562. Kind of assay: Antiproliferative activity against human K562 cells assessed as inhibition of cell viability incubated for 72 hrs by Cell Titer Glo assay. The note with it: K562, 72 h. Type of assay: functional, cell-based. A digest of the protocol:
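K-562 cells (wild-type KRAS, sourced from ATCC) were tested for antiproliferative response.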
On the technique in general: ATP-based viability assays read luminescence as a measure of living cells.

Assay [2] concerns the target Serine/threonine-protein kinase MARK2 (Homo sapiens) (UniProt Q7KZI7). Kind of assay: Inhibition of MARK2 (unknown origin) assessed as residual activity at 1000 nM by KINOMEscan analysis relative to control.
For assay [3], the target named is Calcium/calmodulin-dependent protein kinase type II subunit beta (Homo sapiens) (UniProt Q13554). Kind of assay: Inhibition of CAMK2B (unknown origin) assessed as residual activity at 1000 nM by KINOMEscan analysis relative to control.
The target of assay [4] is 5'-AMP-activated protein kinase catalytic subunit alpha-2 (Homo sapiens) (UniProt P54646). The assay can be described thus: Inhibition of AMPK-alpha2 (unknown origin) assessed as residual activity at 1000 nM by KINOMEscan analysis relative to control.
The target of assay [5] is Serine/threonine-protein kinase PAK 6 (Homo sapiens) (UniProt Q9NQU5). Kind of assay: Inhibition of PAK6 (unknown origin) assessed as residual activity at 1000 nM by KINOMEscan analysis relative to control.
Assay [6] concerns the target Cyclin-dependent kinase 2 (Homo sapiens) (UniProt P24941). The assay can be described thus: Inhibition of CDK2 (unknown origin) assessed as residual activity at 1000 nM by KINOMEscan analysis relative to control.
For assay [7], the target named is Vascular endothelial growth factor receptor 1 (Homo sapiens) (UniProt P17948). The assay can be described thus: Inhibition of FLT1 (unknown origin) assessed as residual activity at 1000 nM by KINOMEscan analysis relative to control.
Assay [8] has as its target Tyrosine-protein kinase Lck (Homo sapiens) (UniProt P06239). Kind of assay: Inhibition of LCK (unknown origin) assessed as residual activity at 1000 nM by KINOMEscan analysis relative to control.
The target in assay [9] is Serine/threonine-protein kinase N2 (Homo sapiens) (UniProt Q16513). Kind of assay: Inhibition of PKN2 (unknown origin) assessed as residual activity at 1000 nM by KINOMEscan analysis relative to control.
The target of assay [10] is T1, Ephrin type-B receptor 6 (Homo sapiens) (UniProt O15197).
T1 sequence (whole entry): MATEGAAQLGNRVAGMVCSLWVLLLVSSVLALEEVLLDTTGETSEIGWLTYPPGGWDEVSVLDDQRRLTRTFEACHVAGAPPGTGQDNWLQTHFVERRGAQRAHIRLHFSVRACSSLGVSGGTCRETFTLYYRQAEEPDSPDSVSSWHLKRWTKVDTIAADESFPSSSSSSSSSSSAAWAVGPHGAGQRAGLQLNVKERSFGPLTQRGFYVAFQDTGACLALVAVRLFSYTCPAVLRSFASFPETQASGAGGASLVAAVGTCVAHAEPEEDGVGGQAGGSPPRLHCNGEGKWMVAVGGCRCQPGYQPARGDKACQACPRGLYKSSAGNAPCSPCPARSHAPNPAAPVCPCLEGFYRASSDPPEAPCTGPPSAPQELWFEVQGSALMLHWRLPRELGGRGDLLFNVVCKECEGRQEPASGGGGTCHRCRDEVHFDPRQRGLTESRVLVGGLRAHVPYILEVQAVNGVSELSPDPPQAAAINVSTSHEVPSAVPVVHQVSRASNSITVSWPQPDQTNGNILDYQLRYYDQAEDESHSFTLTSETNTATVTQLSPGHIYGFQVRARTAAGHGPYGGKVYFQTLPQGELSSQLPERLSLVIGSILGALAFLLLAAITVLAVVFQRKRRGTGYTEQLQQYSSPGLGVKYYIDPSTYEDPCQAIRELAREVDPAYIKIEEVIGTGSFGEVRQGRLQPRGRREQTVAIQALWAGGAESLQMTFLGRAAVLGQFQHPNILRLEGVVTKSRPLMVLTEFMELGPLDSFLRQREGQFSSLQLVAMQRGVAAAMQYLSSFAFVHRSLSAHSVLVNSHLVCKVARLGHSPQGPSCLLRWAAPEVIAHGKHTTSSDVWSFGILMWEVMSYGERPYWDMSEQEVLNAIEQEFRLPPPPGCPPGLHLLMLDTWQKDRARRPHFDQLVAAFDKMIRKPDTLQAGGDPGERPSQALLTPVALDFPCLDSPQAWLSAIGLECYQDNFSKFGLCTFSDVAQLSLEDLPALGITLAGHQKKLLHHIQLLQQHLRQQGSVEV
The assay can be described thus: Inhibition of EPHB6 (unknown origin) assessed as residual activity at 1000 nM by KINOMEscan analysis relative to control.

For assay [11], the target named is T2, Serine/threonine-protein kinase 17A (Homo sapiens) (UniProt Q9UEE5).
T2 sequence (whole entry): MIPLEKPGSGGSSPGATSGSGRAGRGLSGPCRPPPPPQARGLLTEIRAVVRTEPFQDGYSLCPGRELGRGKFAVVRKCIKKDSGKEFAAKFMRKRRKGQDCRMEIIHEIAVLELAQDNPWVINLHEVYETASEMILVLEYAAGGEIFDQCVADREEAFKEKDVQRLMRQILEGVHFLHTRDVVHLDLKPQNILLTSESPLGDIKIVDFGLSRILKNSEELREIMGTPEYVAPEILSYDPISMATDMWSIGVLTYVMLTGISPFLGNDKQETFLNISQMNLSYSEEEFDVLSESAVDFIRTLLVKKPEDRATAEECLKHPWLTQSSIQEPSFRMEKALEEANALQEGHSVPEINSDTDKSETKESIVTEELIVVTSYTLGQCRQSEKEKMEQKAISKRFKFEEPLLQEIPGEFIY
The assay can be described thus: Inhibition of DRAK1 (unknown origin) assessed as residual activity at 1000 nM by KINOMEscan analysis relative to control.

Assay [12] concerns the target T3, Uncharacterized serine/threonine-protein kinase SBK3 (Homo sapiens) (UniProt P0C264).
T3 sequence (whole entry): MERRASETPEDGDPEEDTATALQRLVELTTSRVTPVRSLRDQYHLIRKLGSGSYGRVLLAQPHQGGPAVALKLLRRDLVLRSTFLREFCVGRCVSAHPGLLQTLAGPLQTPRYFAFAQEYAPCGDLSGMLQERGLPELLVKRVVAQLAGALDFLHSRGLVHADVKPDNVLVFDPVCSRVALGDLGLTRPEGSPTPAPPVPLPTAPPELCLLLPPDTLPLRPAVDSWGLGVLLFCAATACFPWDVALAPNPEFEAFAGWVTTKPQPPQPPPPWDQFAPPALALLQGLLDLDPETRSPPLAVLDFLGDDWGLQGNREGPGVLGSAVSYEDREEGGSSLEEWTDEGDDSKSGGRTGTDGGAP
Kind of assay: Inhibition of SgK110 (unknown origin) assessed as residual activity at 1000 nM by KINOMEscan analysis relative to control.

Assay [13] has as its target Tyrosine-protein kinase CSK (Homo sapiens) (UniProt P41240). Kind of assay: Inhibition of CSK (unknown origin) assessed as residual activity at 1000 nM by KINOMEscan analysis relative to control.

The values below come from ChEMBL document CHEMBL5678818, “Discovery of potent SOS1 inhibitors that block RAS activation via disruption of the RAS-SOS1 interaction” (Proc Natl Acad Sci U S A, 2019).

Sequence of Vascular endothelial growth factor receptor 1 (Homo sapiens) (P17948 whole entry): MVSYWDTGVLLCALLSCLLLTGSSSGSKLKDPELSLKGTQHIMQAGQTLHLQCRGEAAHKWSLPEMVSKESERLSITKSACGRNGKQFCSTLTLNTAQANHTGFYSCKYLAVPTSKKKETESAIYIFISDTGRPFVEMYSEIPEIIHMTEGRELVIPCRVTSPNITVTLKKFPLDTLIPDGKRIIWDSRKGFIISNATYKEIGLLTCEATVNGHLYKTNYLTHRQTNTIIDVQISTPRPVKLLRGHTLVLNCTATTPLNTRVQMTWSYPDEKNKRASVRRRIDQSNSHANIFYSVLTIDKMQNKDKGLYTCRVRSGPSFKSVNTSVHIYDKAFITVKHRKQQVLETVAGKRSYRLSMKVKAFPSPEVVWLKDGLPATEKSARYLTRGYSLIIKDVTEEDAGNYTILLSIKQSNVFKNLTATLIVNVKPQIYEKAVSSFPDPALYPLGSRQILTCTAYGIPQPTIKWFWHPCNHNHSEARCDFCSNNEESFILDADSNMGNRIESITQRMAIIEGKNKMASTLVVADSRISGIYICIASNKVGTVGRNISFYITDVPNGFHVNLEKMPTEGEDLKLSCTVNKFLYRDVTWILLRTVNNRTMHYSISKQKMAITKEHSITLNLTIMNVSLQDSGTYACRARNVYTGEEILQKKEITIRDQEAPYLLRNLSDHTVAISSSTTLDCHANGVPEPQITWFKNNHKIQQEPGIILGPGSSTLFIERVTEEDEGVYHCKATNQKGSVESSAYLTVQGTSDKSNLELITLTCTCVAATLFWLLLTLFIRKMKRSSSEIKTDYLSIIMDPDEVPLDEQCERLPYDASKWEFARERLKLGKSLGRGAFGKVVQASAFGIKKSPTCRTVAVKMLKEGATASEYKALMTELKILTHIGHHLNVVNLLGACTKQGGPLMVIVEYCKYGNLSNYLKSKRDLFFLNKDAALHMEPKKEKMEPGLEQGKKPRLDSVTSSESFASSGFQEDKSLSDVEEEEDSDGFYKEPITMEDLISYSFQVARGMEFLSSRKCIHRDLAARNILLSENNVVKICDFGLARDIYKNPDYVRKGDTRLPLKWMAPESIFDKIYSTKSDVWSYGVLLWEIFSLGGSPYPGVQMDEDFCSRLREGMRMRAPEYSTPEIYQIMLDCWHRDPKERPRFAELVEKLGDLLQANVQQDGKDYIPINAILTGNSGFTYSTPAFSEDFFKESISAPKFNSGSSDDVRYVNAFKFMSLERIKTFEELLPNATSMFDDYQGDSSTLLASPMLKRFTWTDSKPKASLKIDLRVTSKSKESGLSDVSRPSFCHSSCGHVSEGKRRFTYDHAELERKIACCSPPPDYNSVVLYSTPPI
Sequence of 5'-AMP-activated protein kinase catalytic subunit alpha-2 (Homo sapiens) (P54646 whole entry, looked up): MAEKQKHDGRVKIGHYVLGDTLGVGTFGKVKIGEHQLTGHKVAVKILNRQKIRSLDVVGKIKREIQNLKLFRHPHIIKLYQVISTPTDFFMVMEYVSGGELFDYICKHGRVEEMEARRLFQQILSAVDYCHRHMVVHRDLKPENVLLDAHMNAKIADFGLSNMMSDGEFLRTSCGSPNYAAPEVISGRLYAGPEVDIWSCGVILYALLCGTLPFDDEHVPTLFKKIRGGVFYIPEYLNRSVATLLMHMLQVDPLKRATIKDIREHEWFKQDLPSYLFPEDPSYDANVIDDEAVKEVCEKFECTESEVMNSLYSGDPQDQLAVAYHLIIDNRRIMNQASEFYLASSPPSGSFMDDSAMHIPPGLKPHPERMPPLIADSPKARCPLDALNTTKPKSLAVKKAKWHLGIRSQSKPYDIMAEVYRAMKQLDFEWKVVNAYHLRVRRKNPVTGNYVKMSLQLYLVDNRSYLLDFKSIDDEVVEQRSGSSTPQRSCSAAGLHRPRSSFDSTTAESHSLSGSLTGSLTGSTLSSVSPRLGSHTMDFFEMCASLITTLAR
Sequence of Serine/threonine-protein kinase MARK2 (Homo sapiens) (Q7KZI7 whole entry): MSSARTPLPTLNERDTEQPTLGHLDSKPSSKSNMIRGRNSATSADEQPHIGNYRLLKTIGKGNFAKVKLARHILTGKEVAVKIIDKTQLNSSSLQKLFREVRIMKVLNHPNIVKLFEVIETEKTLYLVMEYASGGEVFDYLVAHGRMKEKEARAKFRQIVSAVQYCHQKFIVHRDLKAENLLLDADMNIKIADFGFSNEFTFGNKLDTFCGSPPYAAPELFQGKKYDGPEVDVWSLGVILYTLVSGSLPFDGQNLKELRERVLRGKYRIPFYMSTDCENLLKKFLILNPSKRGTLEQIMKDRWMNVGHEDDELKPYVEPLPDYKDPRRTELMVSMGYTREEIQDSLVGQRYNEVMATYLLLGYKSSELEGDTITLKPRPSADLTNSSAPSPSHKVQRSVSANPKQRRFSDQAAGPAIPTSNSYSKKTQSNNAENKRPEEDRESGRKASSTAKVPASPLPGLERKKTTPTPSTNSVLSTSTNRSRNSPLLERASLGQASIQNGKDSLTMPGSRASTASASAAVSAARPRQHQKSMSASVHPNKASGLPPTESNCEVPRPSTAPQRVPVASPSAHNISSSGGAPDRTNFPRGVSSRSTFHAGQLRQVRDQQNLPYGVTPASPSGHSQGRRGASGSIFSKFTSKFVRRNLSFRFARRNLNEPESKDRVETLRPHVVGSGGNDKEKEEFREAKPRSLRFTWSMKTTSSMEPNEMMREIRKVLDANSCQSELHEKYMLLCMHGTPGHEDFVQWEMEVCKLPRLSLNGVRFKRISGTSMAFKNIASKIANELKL
Sequence of Serine/threonine-protein kinase N2 (Homo sapiens) (Q16513 whole entry, looked up): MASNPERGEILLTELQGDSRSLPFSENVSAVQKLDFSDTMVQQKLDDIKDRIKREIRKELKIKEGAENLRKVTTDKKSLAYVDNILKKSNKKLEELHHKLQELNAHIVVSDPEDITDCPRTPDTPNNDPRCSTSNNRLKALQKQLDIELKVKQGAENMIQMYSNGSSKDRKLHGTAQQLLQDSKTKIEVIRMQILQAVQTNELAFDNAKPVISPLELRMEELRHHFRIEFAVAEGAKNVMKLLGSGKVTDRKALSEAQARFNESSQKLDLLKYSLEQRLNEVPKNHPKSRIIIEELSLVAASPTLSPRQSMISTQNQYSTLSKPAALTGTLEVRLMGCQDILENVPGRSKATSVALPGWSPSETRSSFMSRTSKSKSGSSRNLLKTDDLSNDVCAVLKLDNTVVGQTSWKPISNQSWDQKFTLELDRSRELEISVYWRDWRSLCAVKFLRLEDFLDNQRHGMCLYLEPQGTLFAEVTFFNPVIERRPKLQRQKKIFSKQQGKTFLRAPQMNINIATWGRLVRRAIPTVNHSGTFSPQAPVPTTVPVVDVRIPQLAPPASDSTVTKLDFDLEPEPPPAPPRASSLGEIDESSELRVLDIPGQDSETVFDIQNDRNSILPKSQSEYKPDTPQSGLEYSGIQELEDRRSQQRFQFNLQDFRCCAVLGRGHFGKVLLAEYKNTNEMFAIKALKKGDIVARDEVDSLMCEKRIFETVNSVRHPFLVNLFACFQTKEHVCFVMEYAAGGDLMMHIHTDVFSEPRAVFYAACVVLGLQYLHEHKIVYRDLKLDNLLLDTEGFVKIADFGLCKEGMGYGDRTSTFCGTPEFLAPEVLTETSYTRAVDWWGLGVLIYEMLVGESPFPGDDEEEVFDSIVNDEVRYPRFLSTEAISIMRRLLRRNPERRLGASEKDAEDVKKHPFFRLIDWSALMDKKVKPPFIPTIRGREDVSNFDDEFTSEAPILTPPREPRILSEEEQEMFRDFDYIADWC
Sequence of Tyrosine-protein kinase CSK (Homo sapiens) (P41240 2-450 limits assumed): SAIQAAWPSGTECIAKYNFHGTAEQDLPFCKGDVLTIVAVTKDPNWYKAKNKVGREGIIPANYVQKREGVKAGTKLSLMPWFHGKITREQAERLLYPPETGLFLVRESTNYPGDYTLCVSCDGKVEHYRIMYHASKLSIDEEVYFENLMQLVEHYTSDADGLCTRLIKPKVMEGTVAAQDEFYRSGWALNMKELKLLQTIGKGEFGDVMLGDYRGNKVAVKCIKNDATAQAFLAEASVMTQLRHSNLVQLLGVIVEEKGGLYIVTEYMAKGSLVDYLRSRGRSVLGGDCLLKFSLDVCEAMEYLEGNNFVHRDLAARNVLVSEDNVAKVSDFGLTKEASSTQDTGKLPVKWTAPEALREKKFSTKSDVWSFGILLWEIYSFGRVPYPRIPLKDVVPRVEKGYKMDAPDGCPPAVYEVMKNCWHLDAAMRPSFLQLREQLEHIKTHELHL
Sequence of Calcium/calmodulin-dependent protein kinase type II subunit beta (Homo sapiens) (Q13554 whole entry): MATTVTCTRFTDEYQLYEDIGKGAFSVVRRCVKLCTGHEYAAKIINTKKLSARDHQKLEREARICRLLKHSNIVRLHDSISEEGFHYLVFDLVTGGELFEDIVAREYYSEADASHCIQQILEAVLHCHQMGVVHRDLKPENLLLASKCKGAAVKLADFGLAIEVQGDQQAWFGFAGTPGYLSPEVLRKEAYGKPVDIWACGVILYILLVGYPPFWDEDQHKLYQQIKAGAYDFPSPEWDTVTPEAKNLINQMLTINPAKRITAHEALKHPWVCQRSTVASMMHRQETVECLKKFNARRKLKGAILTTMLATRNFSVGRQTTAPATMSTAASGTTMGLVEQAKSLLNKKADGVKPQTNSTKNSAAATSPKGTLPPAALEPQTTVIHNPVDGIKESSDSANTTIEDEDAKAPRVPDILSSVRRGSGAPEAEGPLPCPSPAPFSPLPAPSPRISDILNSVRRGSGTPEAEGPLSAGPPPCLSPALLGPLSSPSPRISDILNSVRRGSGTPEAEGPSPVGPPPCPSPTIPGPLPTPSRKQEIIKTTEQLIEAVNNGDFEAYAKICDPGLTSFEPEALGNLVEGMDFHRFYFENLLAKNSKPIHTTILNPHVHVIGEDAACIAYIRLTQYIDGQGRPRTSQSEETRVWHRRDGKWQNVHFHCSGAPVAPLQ

One may read the IC50 as the concentration at which inhibition is half-maximal. Consider `COc1cc2nc(C)nc(N[C@H](C)c3cccc(-c4cn[nH]c4)c3)c2cc1OC`, for which the Activity in assay [1] is 99%; in assay [2] it was 100%; in assay [3] it was 97%; in [4], 81%; in [5], 88%; in assay [6], 100%. Further, the Activity in assay [7] amounted to 71%; in [8] it was 56%; in assay [9] it was 78%; in [10], 100%; in [11] it was 87%; in assay [12] it was 100%. In addition, the Activity in assay [13] was 93%. In the assay with K562, the IC50 was found to be 3100 nM.

`COc1cc2ncnc(N[C@H](C)c3cccc4ccccc34)c2cc1OC`: the Activity was determined as 96% in assay [1]; 75% in assay [2]; 96% in [3]; 98% in assay [4]; 91% in assay [5]; 100% in [6]. In addition, the Activity in [7] turned out to be 96%; in [8], 70%; in [9] it was 100%; in [10] it was 73%; in [11] it was 100%; in assay [12], 100%. Also, the Activity in [13] was 87%.

Turning to `CNCc1ccccc1-c1csc([C@@H](C)Nc2nc(C)nc3cc(OC)c(OC)cc23)c1` [BAY-293], the IC50 in the assay with K562 amounted to 1090 nM.
